Bioassay records: PubChem, several laboratories
Rev-erbA mod – modulators of human Rev-erb alpha DNA binding; Rev-erbα–FITC-DNA binding, fluorescence polarization, 90 min; activity, % at 10 µM; actives 0.79% (n = 370,000); AID 1259318;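 active means activity above about 14%, limit read from the data; passing the limit was not always enough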
PG9 binder – binds the HIV-1 gp120 antibody PG9; actives 0.43% (n = 360,000); inhibition, % at 6.7 µM; TR-FRET gp120-PG9 antibody binding; in the data active means inhibition above about 8.5%
NR2E3 ag-1 – activates human NR2E3 receptor | Q9Y5X4 | inhibition of corepressor binding, % at 3.98 µM | AID 602229 | actives 0.35% (n = 360,000) | CHO-S Gal4-NCOR/VP16-NR2E3 two-hybrid, luciferase;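 active means inhibition above the mean of all tested compounds plus 3 SD, cut at about 70% in these data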;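 further: higher means lower luciferase signal from less NR2E3 corepressor binding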
Target sequence (Q9Y5X4 whole entry, looked up, the tested form may be a part): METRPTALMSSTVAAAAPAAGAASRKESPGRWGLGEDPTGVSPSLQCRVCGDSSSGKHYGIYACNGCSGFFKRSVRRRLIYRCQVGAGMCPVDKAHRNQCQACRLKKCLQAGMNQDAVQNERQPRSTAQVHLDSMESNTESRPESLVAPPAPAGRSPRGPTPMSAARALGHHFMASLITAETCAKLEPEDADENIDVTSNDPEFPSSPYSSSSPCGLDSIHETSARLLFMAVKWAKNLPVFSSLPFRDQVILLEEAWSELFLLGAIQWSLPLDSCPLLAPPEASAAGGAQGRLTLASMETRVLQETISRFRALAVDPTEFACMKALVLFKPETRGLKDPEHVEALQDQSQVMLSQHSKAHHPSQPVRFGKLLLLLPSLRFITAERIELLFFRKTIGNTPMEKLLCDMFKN
NR2E3 ag-2 – NR2E3 (human) agonism. Q9Y5X4. GST-NR2E3/biotin-RetCOR TR-FRET, 1536-well. inhibition of corepressor binding, % at 4.78 µM. actives 0.12% (n = 320,000). AID 2300;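 active means percent inhibition above the cutoff of mean plus 3 SD of all tested compounds, set per screening campaign, cut at about 20% in these data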
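System: GST-NR2E3 and biotin-RetCOR proteins; probe or stimulus: 7 nM biotin-RetCOR; doses: compound at 4.8 µM, single dose; schedule: Compound–protein incubation for 5 h at 4 °C; detection: time-resolved FRET; read-out: percent inhibition; controls: biotin wells as high control, 0.6% DMSO wells as low control; format: 1536-well plates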
Rev-erbA confirm – Rev-erb alpha (human) modulation, hit confirmation; shares compounds with Rev-erbA mod; Rev-erb alpha FITC-DNA binding, fluorescence polarization, 90 min; activation, % at 25 µM; actives 61% (n = 3,000); AID 1259319;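 active means activation at or above a set limit, or at least 3 SD above the negative control mean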
RORg counter – counter-screen for Rev-erb alpha modulators: RORgamma DNA binding; shares compounds with Rev-erbA mod; purified RORgamma protein-FITC-DNA binding, fluorescence polarization; IC50, µM; actives 8% (n = 910);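 active means Compounds whose fitted half-maximal concentration for disrupting protein-DNA binding is below 10 micromolar; the record names Rev-erb in its text, so the target is in doubt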
Each line names hits and unclear results; the compound was inactive in the other large screens (follow-up assays come after a bar, where shown). In the library only some 1.4% were active in any assay of this set; here they are far more common.

Cc1cc(Br)c2nc(-c3ccccc3)c(Cc3cccc(Cl)c3)n2c1	Rev-erbA mod 27 (no result: NR2E3 ag-2) | Rev-erbA confirm 15
COC1=C[C@H](C(=O)N[C@H]2CCCC[C@@H]2NC(C)=O)[C@@]2(C)Cc3ccccc3[C@H]2CC1=O	none (no result: PG9 binder, NR2E3 ag-1, NR2E3 ag-2)
O=C(COc1ccc([N+](=O)[O-])cc1)Nc1cccc2nsnc12	Rev-erbA mod 24 | Rev-erbA confirm 22
O=C(c1ccccc1F)N(Cc1ccc2c(c1)OCO2)Cc1cc2cc3c(cc2n2nnnc12)OCO3	Rev-erbA mod 34 | Rev-erbA confirm inactive
Cn1c(=O)c(NCCc2ccccc2)c2c3c(cccc31)C(=O)c1ccccc1-2	Rev-erbA mod 97 | Rev-erbA confirm 69 | RORg counter inactive
Cc1ccc(CN2C(=O)N/C(=C\c3ccc(N4CCOCC4)cc3)C2=O)cc1	none
Cn1c(=O)c(NCCO)c2c3c(cccc31)C(=O)c1ccccc1-2	Rev-erbA mod 101 | Rev-erbA confirm 118 | RORg counter inactive
N#CCCn1c(-c2nonc2NC(=O)c2ccccc2Cl)nc2ccccc21	Rev-erbA mod 77 | Rev-erbA confirm 22
COc1ccc2[nH]cc(/C=C/c3cc[n+](C)cc3)c2c1	Rev-erbA mod 69 | Rev-erbA confirm 58 | RORg counter inactive
O=C(Nc1ccccc1N1CCOCC1)C1(c2ccc(Cl)cc2)CCC1	Rev-erbA mod 20 | Rev-erbA confirm inactive
O=C1CSc2ccc(C(=O)N3CCCC(C(=O)N4CCOCC4)C3)cc2N1 (stereo not drawn)	none (no result: PG9 binder, NR2E3 ag-1, NR2E3 ag-2)
O=C(NCc1ccc(F)c(F)c1)C1CCC(CNS(=O)(=O)c2cccc3cccnc23)CC1 (stereo not drawn)	none (no result: PG9 binder, NR2E3 ag-1, NR2E3 ag-2)
N#Cc1cc2c(nc1SCc1ccccc1)CCC2	Rev-erbA mod 44.7 | Rev-erbA confirm 24.8
Cc1cc(SCC(=O)c2cccs2)nc2c(C)cccc12	none
COc1ccc(CN(Cc2cc3cc(OC)c(OC)cc3[nH]c2=O)C(=O)NC2CCCCC2)cc1	Rev-erbA mod 50 | Rev-erbA confirm 78 | RORg counter inactive
O=C(CCc1ccccc1)Nc1ccnn1C1CCN(C/C=C/c2ccccc2)CC1	none
Cn1cc(Cl)c(C(=O)Nc2nc3ccc(Cl)cc3s2)n1	Rev-erbA mod 83.2 | Rev-erbA confirm 24.6
COc1cccc(-c2nn3c(-c4cccc(C)c4)nnc3s2)c1	none
N#Cc1cc2cc3c(cc2nc1SCC(=O)N1CCOCC1)OCCO3	Rev-erbA mod 17 | Rev-erbA confirm inactive
O=C(Cn1cnc2cc([N+](=O)[O-])ccc2c1=O)Nc1cccc(S(=O)(=O)N2CCCCC2)c1	none (no result: NR2E3 ag-2)
COc1ccc(Nc2cnn(-c3nc4ccccc4s3)c(=O)c2Cl)cc1	none
Cc1cc(Br)cn2c(Cc3ccccc3C(F)(F)F)c(-c3ccccc3)nc12	Rev-erbA mod 22 (no result: NR2E3 ag-2) | Rev-erbA confirm 11
Cn1c(SCC(=O)Nc2cccc(Br)c2)nnc1-c1cc2ccccc2o1	Rev-erbA mod 42 | Rev-erbA confirm 60
CCOC(=O)[C@@]12CCCC=C1N(CCc1ccc(Cl)cc1)C(=O)[C@H]2CC(=O)NCc1ccc(OC)c(OC)c1	none (no result: PG9 binder, NR2E3 ag-1, NR2E3 ag-2)
O=C(Cc1ccc(Cl)cc1)NC(=S)Nc1ccccc1N1CCOCC1	none
Oc1c(N=NC(=S)Nc2ccccc2F)c2ccccc2n1Cc1ccccc1	none
Cc1c(N2C(=O)/C(=C/c3ccc(N(C)C)cc3)N(C)C2=S)c(=O)n(-c2ccccc2)n1C	Rev-erbA mod 22 (no result: NR2E3 ag-2) | Rev-erbA confirm 19
CCCc1cc(=O)oc2cc(C)cc(OCc3nn[nH]n3)c12	none
CC(=O)c1cnc2cc(-c3cccc(Br)c3)nn2c1C	Rev-erbA mod 24 | Rev-erbA confirm inactive
Nc1ncnc2c1ncn2[C@@H]1O[C@H](C(=O)Nc2cc(C(F)(F)F)cc(C(F)(F)F)c2)[C@@H](O)[C@H]1O	none (no result: NR2E3 ag-2)
Cc1nc2c(C)cccn2c(=O)c1NC(=O)c1cccs1	none
O=C(CSc1nnnn1-c1ccc2c(c1)OCCO2)c1cccc2c1OCCO2	Rev-erbA mod 107 | Rev-erbA confirm 81 | RORg counter inactive
CCOC(CN1CCN(CC(C)C(=O)c2ccccc2)CC1)c1ccccc1 (stereo not drawn)	none (no result: PG9 binder, NR2E3 ag-1, NR2E3 ag-2)
